≈ marks a conversion by molar mass, not a printed value.
Tests used:
Staphylococcus aureus = experiment: Antibacterial activity against Staphylococcus aureus ATCC 25923 after 18 hrs by microdilution method; assay type: functional; settings: ATCC 25923, 18 h
[1] = system: Staphylococcus epidermidis; experiment: Antibacterial activity against Staphylococcus epidermidis ATCC 12228 after 18 hrs by microdilution method; assay type: functional; settings: ATCC 12228, 18 h
Micrococcus luteus = experiment: Antibacterial activity against Micrococcus luteus ATCC 9341 after 18 hrs by microdilution method; assay type: functional; settings: ATCC 9341, 18 h
Bacillus subtilis = experiment: Antibacterial activity against Bacillus subtilis ATCC 6633 after 18 hrs by microdilution method; assay type: functional; settings: ATCC 6633, 18 h
[2] = biological target: T1, 11-beta-hydroxysteroid dehydrogenase 1 (Homo sapiens, UniProt P28845); experiment: Inhibition of human 11beta-HSD1 expressed in HEK293 cells assessed as [3H]cortisol at 10 uM by scintillation proximity assay; assay type: cell-based
How it was run: (§1)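 Single-concentration screen at 10 μM by scintillation proximity assay, read as % inhibition. Microsomes were incubated with NADPH and [3H]-cortisone. The [3H]-cortisol formed was captured by a monoclonal antibody on protein A-coated SPA beads. Glycyrrhetinic acid served as positive control.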
Target sequence in this assay (P28845 whole entry, looked up): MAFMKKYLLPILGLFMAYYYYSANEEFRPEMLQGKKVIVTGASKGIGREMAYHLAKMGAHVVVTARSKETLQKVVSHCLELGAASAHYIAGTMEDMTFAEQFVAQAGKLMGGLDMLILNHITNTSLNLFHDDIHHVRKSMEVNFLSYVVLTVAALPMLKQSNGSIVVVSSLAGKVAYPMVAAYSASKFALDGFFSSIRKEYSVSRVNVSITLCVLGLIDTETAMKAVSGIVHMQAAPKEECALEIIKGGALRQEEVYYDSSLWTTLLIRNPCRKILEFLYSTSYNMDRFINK

[3] = biological target: 11-beta-hydroxysteroid dehydrogenase 1 (Mus musculus) (UniProt P50172); experiment: Inhibition of mouse 11beta-HSD1 expressed in HEK293 cells assessed as [3H]cortisol at 10 uM by scintillation proximity assay; assay type: cell-based; how it was run: as §1
[4] = biological target: T1, 11-beta-hydroxysteroid dehydrogenase 1; experiment: Inhibition of human 11beta-HSD1 expressed in HEK293 cells assessed as [3H]cortisol by scintillation proximity assay; assay type: cell-based
How it was run: (§2)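 IC50 by scintillation proximity assay. Enzyme source was microsomes from HEK293 cells stably transfected with human or murine 11β-HSD1. Microsomes were incubated with NADPH and [3H]-cortisone. Product [3H]-cortisol was captured by a monoclonal antibody coupled to protein A-coated SPA beads. Glycyrrhetinic acid served as positive control.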
Target sequence in this assay (P28845 whole entry): as the sequence (P28845 whole entry, looked up) above

[5] = biological target: 11-beta-hydroxysteroid dehydrogenase 1 (Mus musculus, UniProt P50172); experiment: Inhibition of mouse 11beta-HSD1 expressed in HEK293 cells assessed as [3H]cortisol by scintillation proximity assay; assay type: cell-based; how it was run: as §2
Chain of 11-beta-hydroxysteroid dehydrogenase 1 (Mus musculus, UniProt P50172) (P50172 whole entry): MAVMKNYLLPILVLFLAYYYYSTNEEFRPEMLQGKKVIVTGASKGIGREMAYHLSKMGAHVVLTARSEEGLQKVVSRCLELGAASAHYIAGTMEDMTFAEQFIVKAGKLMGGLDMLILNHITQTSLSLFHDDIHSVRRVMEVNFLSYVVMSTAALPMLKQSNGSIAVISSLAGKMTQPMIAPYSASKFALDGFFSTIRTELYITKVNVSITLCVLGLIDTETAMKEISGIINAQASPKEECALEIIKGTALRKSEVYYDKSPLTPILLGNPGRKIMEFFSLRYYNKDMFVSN

Chain of 11-beta-hydroxysteroid dehydrogenase 1 (Mus musculus) (P50172 whole entry, looked up): as the sequence (P50172 whole entry) above

Row | Compound | MIC (Staphylococcus aureus) | MIC [1] | MIC (Micrococcus luteus) | MIC (Bacillus subtilis) | inhibition [2] | inhibition [3] | IC50 [4] | IC50 [5]
1 | C=C(C)[C@@H]1CC[C@@H]2[C@]3(CC[C@]4(C)[C@@H]([C@H]5CC[C@@H](C(C)(C)O)OC5)CC[C@@]24C)C[C@]13CCC(=O)O | > 50 µg/mL | > 50 µg/mL | > 50 µg/mL | > 50 µg/mL | – | – | – | –
2 | C=C(C)[C@@H]1CC[C@@H]2[C@]3(CC[C@]4(C)[C@@H]([C@@H](CCC(=O)O)COC(C)=O)CC[C@@]24C)C[C@]13CCC(=O)O | – | – | – | – | > 60% | > 60% | 1900 nM | –
3 | C=C(C)[C@@H]1CC[C@@H]2[C@]3(CC[C@]4(C)[C@@H]([C@@H](C/C=C/C(C)(C)O)COC(C)=O)CC[C@@]24C)C[C@]13CCC(=O)O | 25 µg/mL (≈ 48.6 µM) | 12.5 µg/mL (≈ 24.3 µM) | 6.3 µg/mL (≈ 12.2 µM) | 6.3 µg/mL (≈ 12.2 µM) | > 60% | > 60% | 2300 nM | 740 nM
4 | C=C(C)[C@@H]1CC[C@@H]2[C@]3(CC[C@]4(C)[C@@H]([C@H](C)CC[C@H](O)C(C)(C)O)CC[C@@]24C)C[C@]13CCC(=O)O | > 50 µg/mL | > 50 µg/mL | 50 µg/mL (≈ 105 µM) | 50 µg/mL (≈ 105 µM) | – | – | – | –
5 | C=C(C)[C@@H]1CC[C@@H]2[C@]3(CC[C@]4(C)[C@@H]([C@H]5CC[C@H](C(C)(C)O)OC5)CC[C@@]24C)C[C@]13CCC(=O)O | 25 µg/mL (≈ 52.9 µM) | 12.5 µg/mL (≈ 26.4 µM) | 3.1 µg/mL (≈ 6.56 µM) | 6.3 µg/mL (≈ 13.3 µM) | > 60% | > 60% | 1900 nM | 240 nM
6 | CC1COc2c(N3CCN(C)CC3)c(F)cc3c(=O)c(C(=O)O)cn1c23 (stereo not given) [OFLOXACIN] | 0.2 µg/mL (≈ 0.553 µM) | 0.2 µg/mL (≈ 0.553 µM) | 1.6 µg/mL (≈ 4.43 µM) | 0.013 µg/mL (≈ 0.036 µM) | – | – | – | –
7 | C=C(C)C(=O)CC[C@@H](COC(C)=O)[C@H]1CC[C@@]2(C)[C@@H]3CC[C@@H](C(=C)C)[C@@]4(CCC(=O)O)C[C@@]34CC[C@]12C | > 50 µg/mL | > 50 µg/mL | > 50 µg/mL | 25 µg/mL (≈ 48.8 µM) | – | – | – | –
8 | C=C(C)[C@H](O)CC[C@@H](COC(C)=O)[C@H]1CC[C@@]2(C)[C@@H]3CC[C@@H](C(=C)C)[C@@]4(CCC(=O)O)C[C@@]34CC[C@]12C | > 50 µg/mL | 25 µg/mL (≈ 48.6 µM) | 12.5 µg/mL (≈ 24.3 µM) | 12.5 µg/mL (≈ 24.3 µM) | – | – | – | –
9 | C=C(C)[C@@H]1CC[C@@H]2[C@]3(CC[C@]4(C)[C@@H]([C@H](C)C/C=C/C(C)(C)O)CC[C@@]24C)C[C@]13CCC(=O)O | > 50 µg/mL | > 50 µg/mL | 6.3 µg/mL (≈ 13.8 µM) | 3.1 µg/mL (≈ 6.79 µM) | – | – | – | –
10 | C=C(C)[C@@H](O)CC[C@@H](COC(C)=O)[C@H]1CC[C@@]2(C)[C@@H]3CC[C@@H](C(=C)C)[C@@]4(CCC(=O)O)C[C@@]34CC[C@]12C | > 50 µg/mL | 25 µg/mL (≈ 48.6 µM) | 12.5 µg/mL (≈ 24.3 µM) | 12.5 µg/mL (≈ 24.3 µM) | – | – | – | –
11 | C=C(C)[C@H](O)CC[C@@H](CO)[C@H]1CC[C@@]2(C)[C@@H]3CC[C@@H](C(=C)C)[C@@]4(CCC(=O)O)C[C@@]34CC[C@]12C | 25 µg/mL (≈ 52.9 µM) | 25 µg/mL (≈ 52.9 µM) | 12.5 µg/mL (≈ 26.4 µM) | 6.3 µg/mL (≈ 13.3 µM) | > 60% | > 60% | 1400 nM | 990 nM

— ChEMBL document CHEMBL3351840, “Lithocarpic Acids A-N, 3,4-seco-Cycloartane Derivatives from the Cupules of Lithocarpus polystachyus” (J Nat Prod, 2014)
